Holding throughout (type): functional
For assay [1], the species on record is Rattus norvegicus. The experiment in a line: In vitro inhibitory concentration that relaxes KCL induced contraction in rat detrusor strips by 50%; NE=no effect. The procedure, abridged: (§1)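 Female Sprague-Dawley rat (250-350 g) detrusor strips, 4-5 mm by 10 mm, pretensioned 0.25-0.5 g in a tissue bath and contracted with an additional 15 mM KCl. Compounds added as cumulative concentrations to steady state. Contractility measured as 5 min area under the contraction curve per concentration; IC50 is the concentration relaxing KCl-induced contraction by 50%. Glyburide added at end.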

Assay [2] is filed under the species Rattus norvegicus. Briefly: In vitro inhibitory concentration that relaxes KCL induced contraction in rat detrusor strips by 50%; contracted. The procedure, abridged: as §1
Assay [3] relates to Rattus norvegicus. Briefly: compound was evaluated in vivo for maximum % change in MAP in normotensive rat model after oral administration of a dose of 10 mg/kg. The procedure, abridged:
(§2)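 Normotensive rats given test compound orally in a separate group from the efficacy animals. Mean arterial pressure and heart rate recorded after dosing, with maximum % change in MAP from initial values reported. ED20 is the oral dose causing a 20% drop in MAP.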

Assay [4] deals with Rattus norvegicus. The experiment in a line: Compound was evaluated in vivo for the % change in the frequency of spontaneous bladder contractions in the rat after oral administration of a dose of 10 mg/kg.
The species entered for assay [5] is Rattus norvegicus. The experiment in a line: In vitro inhibitory concentration that relaxes KCL induced contraction in rat detrusor strips by 50%. A digest of the protocol: as §1
In assay [6] the test system is Rattus norvegicus. The experiment in a line: compound was evaluated in vivo for maximum % change in MAP in normotensive rat model after oral administration of a dose of 30 mg/kg. The procedure, abridged: as §2
The subject of assay [7] is Rattus norvegicus. The experiment in a line: Effective dose in vivo for reduction in the frequency of spontaneous bladder contractions in the rat oral administration.
The nature of assay [8]: Selectivity ratio of MAP ED20/bladder ED50. The procedure, abridged: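 Ratio of the oral ED20 for a 20% MAP drop in normotensive rats to the oral ED50 for a 50% reduction in spontaneous bladder contraction frequency in the urethral-obstructed rat instability model.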
In assay [9] the test system is Rattus norvegicus. The experiment in a line: Effective dose in vivo for reduction in MAP in normotensive rat model after oral administration. The procedure, abridged: as §2

Usually IC50 stands for the concentration that inhibits the measured activity by half. As a reminder, the ED50 is the dose at which the effect has come halfway, by size or by number of responders.

In the case of `CC(/N=c1\c(O)c(O)\c1=N/c1ccc(C#N)cc1)c1ccc(F)cc1` (configuration not stated), the IC50 entry in the assay listed under Rattus norvegicus [1] was “Not Active”.

As to `CC(/N=c1\c(O)c(O)\c1=N/c1ccc(C#N)cc1)c1ccc([N+](=O)[O-])cc1` (configuration not stated), the IC50 entry in the assay listed under Rattus norvegicus [1] is “Not Active”.

Consider `N#Cc1ccc(Nc2c(NC3CCCCCC3)c(=O)c2=O)cc1`, for which the IC50 result in the assay listed under Rattus norvegicus [2] is given as “contracted”.

As for `CC(/N=C(\NC#N)Nc1ccc(C#N)cc1)C(C)(C)C` (configuration not stated), the Change with Rattus norvegicus [3] was -19%; with Rattus norvegicus [4] it was -27%. The IC50 in the assay filed under Rattus norvegicus [5] (Rattus norvegicus) was found to be 190 nM.

As for `CC(/N=c1\c(O)c(O)\c1=N/c1ccc(C#N)cc1)C(C)(C)C` (configuration not stated), the values for the Change in the assay on Rattus norvegicus [6] and in the assay with Rattus norvegicus [4] were 8% and -83%, respectively. In the assay listed under Rattus norvegicus [5] (Rattus norvegicus), this molecule showed a concentration for half-maximal inhibition (IC50) of 520 nM.

Take `C[C@@H](/N=c1\c(O)c(O)\c1=N/c1ccc(C#N)c(O)c1)C(C)(C)C`: in the assay listed under Rattus norvegicus [1], the IC50 entry is on record as “Not Active”.

In the assay with Rattus norvegicus [7], `CCc1cc(C#N)ccc1Nc1c(N[C@H](C)C(C)(C)C)c(=O)c1=O` yielded an ED50 of 0.13 mg/kg. In addition, the Ratio in assay [8] worked out at 17.7. In the assay filed under Rattus norvegicus [5] (Rattus norvegicus), the IC50 came to 90 nM. The same molecule yielded an ED20 in the assay with Rattus norvegicus [9] of 2.3 mg/kg.

Regarding `CC(/N=c1\c(O)c(O)\c1=N/c1ccccn1)C(C)(C)C` (configuration not stated), the half-inhibitory concentration (IC50) entry in the assay filed under Rattus norvegicus [2] was “contracted”.

The molecule `CC1(C)Oc2ccc(OC(F)(F)F)cc2[C@@H](N2Cc3ccccc3C2=O)[C@@H]1O` returned an ED50 in the assay on Rattus norvegicus [7] of 0.3 mg/kg. The Ratio in assay [8] was 0.7. The molecule further showed an ED20 in the assay with Rattus norvegicus [9] of 0.2 mg/kg.

Turning to `COc1ccc(C(C)/N=c2\c(O)c(O)\c2=N/c2ccc(C#N)cc2)cc1` (configuration not stated), the IC50 result in the assay filed under Rattus norvegicus [2] was “contracted”.

On to `C[C@@H](/N=c1\c(O)c(O)\c1=N/c1ccc(C#N)cc1)C(C)(C)C` (stereo in doubt; 42), for which the IC50 in the assay listed under Rattus norvegicus [5] is 370 nM.

As for `C[C@@H](/N=c1\c(O)c(O)\c1=N/c1ccc(C#N)cc1)C(C)(C)C` (stereo in doubt; 43), in the assay listed under Rattus norvegicus [5], the concentration for half-maximal inhibition (IC50) stood at 24300 nM.

Molecule `N#Cc1ccc(Nc2c(NC3CC4CCC3C4)c(=O)c2=O)cc1` (stereo in doubt; 57) registered a concentration for half-maximal inhibition (IC50) in the assay listed under Rattus norvegicus [5] of 3350 nM.

`N#Cc1ccc(Nc2c(NC3CC4CCC3C4)c(=O)c2=O)cc1` (stereo in doubt; 58) registered a concentration for half-maximal inhibition (IC50) in the assay listed under Rattus norvegicus [5] of over 30000 nM.

Molecule `C[C@](O)(C(=O)Nc1ccc(C(=O)c2ccccc2)cc1)C(F)(F)F` [ZD-6169] had an ED50 with Rattus norvegicus [7] of 2.4 mg/kg. In addition, in assay [8], the Ratio came to 2.9. In the assay listed under Rattus norvegicus [5] (Rattus norvegicus), this molecule registered a half-inhibitory concentration (IC50) of 930 nM. The molecule also gave an ED20 in the assay with Rattus norvegicus [9] of 6.96 mg/kg.

These data come from ChEMBL document CHEMBL1132984 (J Med Chem, 2000).
